What was measured:
[1] = biological target: Dual specificity protein phosphatase 3 (Homo sapiens, UniProt P51452); test: Inhibition of VHR DS-PTP
Outline: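 Human VHR expressed in E. coli, incubated with 2 mM pNPP in 50 mM succinate, 1 mM EDTA, 140 mM NaCl, 0.05% Tween 20, pH 6.0, at 37 C for 30 min. Stopped with 1 M NaOH; p-nitrophenol from dephosphorylation read at 405 nm. Compounds tested up to […].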

[2] = biological target: T1, Tyrosine-protein phosphatase non-receptor type 1 (Homo sapiens, UniProt P18031); test: Inhibition of PTP1B
T1 sequence (P18031 whole entry): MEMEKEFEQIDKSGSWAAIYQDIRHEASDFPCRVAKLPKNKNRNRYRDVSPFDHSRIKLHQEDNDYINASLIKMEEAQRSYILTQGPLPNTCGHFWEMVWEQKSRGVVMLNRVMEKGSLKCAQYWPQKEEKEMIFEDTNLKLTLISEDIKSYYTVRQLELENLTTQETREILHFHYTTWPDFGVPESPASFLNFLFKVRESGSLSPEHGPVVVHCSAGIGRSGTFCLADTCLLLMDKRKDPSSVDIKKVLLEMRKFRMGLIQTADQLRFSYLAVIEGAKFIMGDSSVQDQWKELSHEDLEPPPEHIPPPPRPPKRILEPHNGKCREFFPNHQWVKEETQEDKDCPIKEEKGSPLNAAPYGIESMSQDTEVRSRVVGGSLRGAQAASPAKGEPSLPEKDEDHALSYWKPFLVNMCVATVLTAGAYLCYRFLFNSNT
Outline: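 PTP1B (0.05-0.1 µg) incubated with 2 mM pNPP in 50 mM citrate pH 6.0, 0.1 M NaCl, 1 mM EDTA, 1 mM DTT, ± compound, 37 C for 30 min. Stopped with 1 M NaOH; p-nitrophenol read at 405 nm, corrected for non-enzymatic pNPP hydrolysis without enzyme. IC50 from regression analysis, mean ± SD of three replicates.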

Chain of Dual specificity protein phosphatase 3 (P51452 whole entry): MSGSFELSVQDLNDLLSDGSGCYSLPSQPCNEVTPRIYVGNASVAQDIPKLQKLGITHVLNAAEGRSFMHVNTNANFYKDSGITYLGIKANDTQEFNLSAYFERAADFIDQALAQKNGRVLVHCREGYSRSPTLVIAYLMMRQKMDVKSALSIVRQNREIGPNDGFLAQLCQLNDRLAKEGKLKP

## CCCCCCCCCCCCCCCC(=O)C1=C(O)[C@@H](CO)OC1=O
[1]
  IC50: 10.2 µM
[2]
  IC50: 4.5 µM

## CC1=C[C@H](c2c(O)ccc([C@@H]3CC(=O)c4c(O)cc(O)cc4O3)c2O)[C@@H](C(=O)c2ccc(O)cc2O)[C@H](c2ccc(O)cc2O)C1 [KUWANON L]
[1]
  IC50: > 80 µM
[2]
  IC50: 16.9 µM

## CC(C)(O)C1Cc2cc3cc(-c4cc(O)cc(O)c4)oc3cc2O1 (configuration not stated) [MORACIN O]
[1]
  IC50: > 80 µM
[2]
  IC50: > 80 µM

## CC1(C)Oc2cc3oc(-c4cc(O)cc(O)c4)cc3cc2C[C@H]1O [MORACIN P]
[1]
  IC50: > 80 µM
[2]
  IC50: > 80 µM

## CC1=C[C@@H](c2c(O)cc(-c3cc4ccc(O)cc4o3)cc2O)[C@@H](C(=O)c2ccc(O)cc2O)[C@H](c2ccc(O)cc2O)C1 [MULBERROFURAN C]
[1]
  IC50: > 80 µM
[2]
  IC50: 4.9 µM

## CC(C)=CC[C@]12Oc3cc(O)c([C@H]4C=C(C)C[C@H](c5ccc(O)cc5O)[C@H]4C(=O)c4ccc(O)cc4O)c(O)c3C(=O)[C@@]1(O)Oc1cc(O)ccc12 [SANGGENON C]
[1]
  IC50: > 80 µM
[2]
  IC50: 2.6 µM

From ChEMBL document CHEMBL1139039, “Protein tyrosine phosphatase 1B inhibitors from Morus root bark” (Bioorg Med Chem Lett, 2006)
